# Results from ChEMBL document CHEMBL1128245, “Dual-acting thromboxane receptor antagonist/synthase inhibitors: synthesis and biological properties of [2-substituted-4-(3-pyridyl)-1,3-dioxan-5-yl] alkenoic acids” (J Med Chem, 1995).
# Columns and labels:
# Homo sapiens = organism: Homo sapiens; assay: In vitro inhibition of U-46,619-induced aggregation of unwashed human platelets.; type: functional; details: Homo sapiens; read-out: pA2 (converted)
# Summary of the method: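 Citrated (3.2%) human venous blood spun at 200g for 10 min. Platelet-rich plasma aggregated with U46619 with or without several antagonist concentrations.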
# [1] = system: Thromboxane-A synthase (Canis familiaris); assay: Ex vivo […] (TXA2 synthase) inhibitory activity after 8 hr of oral dosing (1 mg/kg) in the dog; details: Canis lupus familiaris
# [2] = system: Thromboxane-A synthase (Canis familiaris); assay: Ex vivo […] (TXA2 synthase) inhibitory activity after 5 hr of oral dosing (1 mg/kg) in the dog; details: Canis lupus familiaris
# [3] = system: Thromboxane-A synthase (Canis familiaris); assay: Ex vivo […] (TXA2 synthase) inhibitory activity after 24 hr of oral dosing (1 mg/kg) in the dog; details: Canis lupus familiaris
# Prostacyclin synthase = target: T1, Prostacyclin synthase (Homo sapiens, UniProt Q16647); assay: In vitro inhibition of Prostaglandin I2 synthase in cultured human endothelial cells
# T1 sequence (Q16647 whole entry): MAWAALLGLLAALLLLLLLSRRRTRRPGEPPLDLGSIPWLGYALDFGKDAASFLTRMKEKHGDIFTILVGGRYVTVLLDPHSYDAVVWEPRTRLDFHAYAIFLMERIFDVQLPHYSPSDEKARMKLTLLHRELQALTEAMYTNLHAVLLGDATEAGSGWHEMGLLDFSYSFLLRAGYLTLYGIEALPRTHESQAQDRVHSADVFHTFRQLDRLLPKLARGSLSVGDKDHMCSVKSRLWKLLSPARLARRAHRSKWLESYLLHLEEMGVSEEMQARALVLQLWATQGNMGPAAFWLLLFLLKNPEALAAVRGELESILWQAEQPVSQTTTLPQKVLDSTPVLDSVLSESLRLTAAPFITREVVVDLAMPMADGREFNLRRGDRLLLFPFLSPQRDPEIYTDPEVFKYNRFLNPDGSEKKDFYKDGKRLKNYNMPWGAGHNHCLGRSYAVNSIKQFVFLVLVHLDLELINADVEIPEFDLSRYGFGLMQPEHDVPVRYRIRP
# Thromboxane-A synthase = target: T2, Thromboxane-A synthase (Homo sapiens, UniProt P24557); assay: In vitro Inhibition of thromboxane synthase from human blood platelet microsomes
# T2 sequence (P24557 whole entry): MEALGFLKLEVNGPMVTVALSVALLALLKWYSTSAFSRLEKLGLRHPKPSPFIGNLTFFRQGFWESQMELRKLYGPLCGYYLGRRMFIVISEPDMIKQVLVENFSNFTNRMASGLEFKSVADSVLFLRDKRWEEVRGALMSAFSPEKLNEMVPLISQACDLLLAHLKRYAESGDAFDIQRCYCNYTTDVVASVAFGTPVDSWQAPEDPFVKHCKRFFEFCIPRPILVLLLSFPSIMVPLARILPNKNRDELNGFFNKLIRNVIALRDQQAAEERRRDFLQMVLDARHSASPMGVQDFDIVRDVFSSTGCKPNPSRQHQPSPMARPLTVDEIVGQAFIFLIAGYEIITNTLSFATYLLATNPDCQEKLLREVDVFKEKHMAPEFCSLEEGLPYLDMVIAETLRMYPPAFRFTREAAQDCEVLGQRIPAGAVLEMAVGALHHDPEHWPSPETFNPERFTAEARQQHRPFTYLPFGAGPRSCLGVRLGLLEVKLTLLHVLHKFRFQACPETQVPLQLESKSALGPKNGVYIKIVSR
# Summary of the method: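 Human blood platelet microsomes incubated with [1-14C]arachidonic acid with or without inhibitor. Conversion to labeled thromboxane B2 quantified radiochromatographically. n = 2.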
# Rattus norvegicus [4] = assay: Ex vivo […] (TXA2 synthase) inhibitory activity after 5 hr of oral dosing (10 mg/kg) in the rat; type: functional
# Summary of the method: (§1)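 Rats (n = 6) gavaged, anesthetized, aortic blood taken at 1, 3 or 5 h after dosing. A blood aliquot was challenged with collagen and TXB2 measured by radioimmunoassay; expressed as % inhibition of TXA2 synthase (±SEM).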
# Rattus norvegicus [5] = assay: Ex vivo […] (TXA2 synthase) inhibitory activity after 1 hr of oral dosing (10 mg/kg) in the rat; type: functional; summary of the method: as §1
# Rattus norvegicus [6] = assay: Ex vivo TXA2 ([…]) antagonist activity was determined for U-46,619 induced aggregation (dose ratio) after 3 hr of oral dosing (10 mg/kg) in the rat; type: functional
# Summary of the method: (§2)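 Conscious rats (n = 6) dosed by oral gavage, then anesthetized and bled from the abdominal aorta at 1, 3 or 5 h. Platelet-rich plasma aggregated with U46619 before and after dosing to give a U46619 dose ratio. ">" values mark the maximum dose ratio achievable at the top U46619 concentration (1 × 10^-4 M).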
# Rattus norvegicus [7] = assay: Ex vivo TXA2 ([…]) antagonist activity was determined for U-46,619 induced aggregation (dose ratio) after 5 hr of oral dosing (10 mg/kg) in the rat; type: functional; summary of the method: as §2
# Rattus norvegicus [8] = assay: Ex vivo […] (TXA2 synthase) inhibitory activity after 3 hr of oral dosing (10 mg/kg) in the rat; type: functional; summary of the method: as §1
# Rattus norvegicus [9] = assay: Ex vivo TXA2 ([…]) antagonist activity was determined for U-46,619 induced aggregation (dose ratio) after 1 hr of oral dosing (10 mg/kg) in the rat; type: functional; summary of the method: as §2
SMILES,Kb (Homo sapiens),inhibition [1],inhibition [2],inhibition [3],IC50 (Prostacyclin synthase),IC50 (Thromboxane-A synthase),Inhibition (Rattus norvegicus [4]),Inhibition (Rattus norvegicus [5]),Antagonist activity (Rattus norvegicus [6]),Antagonist activity (Rattus norvegicus [7]),Inhibition (Rattus norvegicus [8]),Antagonist activity (Rattus norvegicus [9])
N#Cc1ccccc1C1OCC(C/C=C\CCC(=O)O)C(c2cccnc2)O1 (centres undefined),245 nM,84%,91%,82.6%,> 100000 nM,54 nM,,,,,,
CC(C)(Oc1ccccc1[N+](=O)[O-])C1OCC(C/C=C\CCC(=O)O)C(c2cccnc2)O1 (centres undefined),11.2 nM,,,,< 1000 nM,< 10 nM,63.2%,85.5%,9,3,75.8%,>57
CC(C)(Oc1ccc(F)cc1)C1OCC(C/C=C\CCC(=O)O)C(c2cccnc2)O1 (centres undefined),120 nM,,,,2000 nM,51 nM,83%,93.2%,4,4,80%,6
